Here are results for four compounds from ChEMBL document CHEMBL1141316, “Lyngbyastatins 5-7, potent elastase inhibitors from Floridian marine cyanobacteria, Lyngbya spp” (J Nat Prod, 2007).

Structures are written as SMILES. Calls of active or inactive are those of the source. The calls are words filed in the database; no cut-off is given here.

Assay [1] is described as follows: Inhibition of bovine alpha chymotrypsin. More on the design: species or system Bos taurus. The essentials:
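Bovine pancreatic alpha-chymotrypsin, 1 mg/mL stock in 50 mM Tris-HCl/100 mM NaCl/1 mM CaCl2, pH 7.8. Enzyme was preincubated with test sample in DMSO at 37 °C for 10 min. Then N-succinyl-Gly-Gly-Phe-p-nitroanilide was added at 0.75 mM final (≈Km). Absorbance rise at 405 nm was read every 5 min for 30 min. Samples were log/2 dilutions from 1 mM to 100 pM stocks, in triplicate, with PMSF as positive control.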

The species named for a further assay is Sus scrofa. Nature of the assay: Inhibition of pig trypsin up to 30 uM. A digest of the protocol:
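Porcine pancreatic trypsin was run as the chymotrypsin assay: 50 mM Tris-HCl/100 mM NaCl/1 mM CaCl2, pH 7.8, with 10 min preincubation with sample in DMSO at 37 °C. Nα-benzoyl-DL-arginine-4-nitroanilide was the substrate. Absorbance at 405 nm was followed every 5 min for 30 min. Tests were done in triplicate, with PMSF as positive control.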

Assay [2] is described as follows: Inhibition of pig elastase. Set-up: species or system Sus scrofa. A digest of the protocol: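 Porcine pancreatic elastase, 75 µg/mL stock in Tris-HCl pH 8.0. Enzyme was preincubated with test sample (5% DMSO final) at 30 °C for 20 min. Then N-succinyl-Ala-Ala-Ala-p-nitroanilide was added at 1.5 mM final (Km). Absorbance increase at 405 nm was read every 5 min for 30 min. Dilution series in DMSO ran from 1 mM to 100 pM, in triplicate, with PMSF as positive control.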

With `C/C=C1\NC(=O)[C@@H](NC(=O)[C@H](CCc2ccc(O)cc2)NC(=O)[C@H](C)NC(=O)[C@H](O)CO)[C@@H](C)OC(=O)[C@H](C(C)C)NC(=O)[C@H](Cc2ccc(O)cc2)N(C)C(=O)[C@H](Cc2ccccc2)N2C(=O)[C@H](CC[C@H]2O)NC1=O` [LYNGBYASTATIN 5], the results for the concentration for half-maximal inhibition (IC50) in assay [1] and in assay [2] were 2800 nM and 3.2 nM, respectively. The outcome in the assay listed under Sus scrofa was inactive.

On to `C/C=C1\NC(=O)[C@@H](NC(=O)[C@H](CCc2ccc(O)cc2)NC(=O)[C@H](C)NC(=O)[C@H](O)COS(=O)(=O)O)[C@@H](C)OC(=O)[C@H](C(C)C)NC(=O)[C@H](Cc2ccc(O)cc2)N(C)C(=O)[C@H](Cc2ccccc2)N2C(=O)[C@H](CC[C@H]2OC)NC1=O` [LYNGBYASTATIN 6], for which the half-inhibitory concentration (IC50) in assay [1] amounted to 2500 nM; in assay [2], 3.3 nM. For the same compound, the outcome in the assay listed under Sus scrofa was inactive.

`C/C=C1\NC(=O)[C@@H](NC(=O)[C@H](CCC(N)=O)NC(=O)CCCCC)[C@@H](C)OC(=O)[C@H](C(C)C)NC(=O)[C@H](Cc2ccc(O)cc2)N(C)C(=O)[C@H](Cc2ccccc2)N2C(=O)[C@H](CC[C@H]2O)NC1=O` [LYNGBYASTATIN 7]: the outcome in the assay filed under Sus scrofa was inactive.

As to `C/C=C1\NC(=O)[C@@H](NC(=O)[C@H](CCC(N)=O)NC(=O)CCC)[C@@H](C)OC(=O)[C@H](C(C)C)NC(=O)[C@H](Cc2ccc(O)cc2)N(C)C(=O)[C@H](Cc2ccccc2)N2C(=O)[C@H](CC[C@H]2O)NC1=O` [SOMAMIDE B], the half-inhibitory concentration (IC50) was 4200 nM in assay [1] and 9.5 nM in assay [2]. In addition, in the assay filed under Sus scrofa, the result was inactive.
